Biological target: 5-hydroxytryptamine receptor 2A (Rattus norvegicus, UniProt P14842)
Experiment: Displacement of [3H]ketanserin from rat cortex 5HT2A receptor
Procedure, shortened: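 Rat brain tissue by target: striatum for D1, D2 and DAT; olfactory tubercle for D3; cortex for muscarinic, 5-HT3, 5-HT2A, α1, α2, H1, NMDA and SERT; guinea pig cortex for 5-HT4. Inhibitors at seven to nine concentrations. After incubation, samples were filtered on glass fibre filters, washed three times with ice-cold buffer and counted by liquid scintillation. Ki values were derived by curve fitting.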

5-hydroxytryptamine receptor 2A, sequence (P14842 whole entry): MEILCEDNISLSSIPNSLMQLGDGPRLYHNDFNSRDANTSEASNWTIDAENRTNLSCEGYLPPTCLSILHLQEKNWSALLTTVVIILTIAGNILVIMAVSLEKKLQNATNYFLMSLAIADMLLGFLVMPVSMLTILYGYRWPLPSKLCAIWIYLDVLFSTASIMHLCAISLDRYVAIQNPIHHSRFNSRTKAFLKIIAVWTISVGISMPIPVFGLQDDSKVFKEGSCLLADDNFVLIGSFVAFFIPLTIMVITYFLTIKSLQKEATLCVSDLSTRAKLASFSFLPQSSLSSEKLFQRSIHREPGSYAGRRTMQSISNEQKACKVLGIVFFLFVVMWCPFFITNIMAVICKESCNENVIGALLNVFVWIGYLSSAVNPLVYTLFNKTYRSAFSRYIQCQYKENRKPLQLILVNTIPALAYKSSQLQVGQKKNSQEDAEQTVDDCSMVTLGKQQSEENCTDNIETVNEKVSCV

COC(=O)C1(c2ccc(C)cc2)CC1CN1CCC(O)(c2ccccc2)CC1 (stereo unspecified)
Ki: 3.15 µM

From ChEMBL document CHEMBL1142963, “Novel sigma receptor ligands: synthesis and biological profile” (J Med Chem, 2007)
